From ChEMBL document CHEMBL1126841, “Synthesis and structure-activity relationships of 1-acyl-4-((2-methyl-3-pyridyl)cyanomethyl)piperazines as PAF antagonists” (J Med Chem, 1993) come the findings set out here.

A word on the IC50: it is the concentration at which inhibition is half-maximal. The low end stands for greater potency, the high end for weaker potency.

Structures are written as SMILES.

What all share (type): functional
Experiment [1] has as its target Platelet-activating factor receptor (Rattus norvegicus) (UniProt P46002). As to the kind of experiment: Intravenous dose required to reduce the arterial blood pressure caused by PAF by 50% in rats. The gist of the method: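 Male Sprague-Dawley rats (180-220 g) under pentobarbital anesthesia (50 mg/kg ip); carotid blood pressure recorded. Compound in saline given iv (femoral vein) 3 min before PAF 0.5 µg/kg iv; controls got vehicle. % inhibition of hypotension vs controls. ID50 from linear regression of one curve, ≥4 doses, each the mean of ≥2 independent experiments.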

In experiment [2] the target is Platelet-activating factor receptor (Mus musculus) (UniProt Q62035). The experiment in a line: Dose required to inhibit PAF-induced mortality by 50% in mice. The conditions noted are these: Mus sp. Put shortly: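 Male Swiss mice (22-26 g), groups of 10; test compound given po (20 mL/kg), controls 1% Tween 80. 60 min later, C18-PAF 100 µg/kg plus propanolol 1 mg/kg injected into a lateral tail vein. Mortality scored 2 h after PAF; % inhibition vs controls. ID50 from linear regression of one curve, ≥4 points. Initial dose 3 mg/kg; further doses only if >50% inhibition.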

The species named for a further experiment is Oryctolagus cuniculus. As to the kind of experiment: In vitro inhibition of PAF-induced platelet aggregation in male rabbits. Put shortly:
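Platelet-rich plasma from blood spun 250 g, 10 min, 4 °C, diluted with platelet-poor plasma (3000 g, 10 min) to 3.5 × 10^5 platelets/mm3. Aggregation induced with C18-PAF 1.5 × 10^-8 M and read on a dual-channel aggregometer. IC50 as 50% inhibition of maximal aggregation, by linear regression of one curve, ≥4 points, each the mean of 1-3 independent experiments.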

Sequence of Platelet-activating factor receptor (Rattus norvegicus) (P46002 whole entry): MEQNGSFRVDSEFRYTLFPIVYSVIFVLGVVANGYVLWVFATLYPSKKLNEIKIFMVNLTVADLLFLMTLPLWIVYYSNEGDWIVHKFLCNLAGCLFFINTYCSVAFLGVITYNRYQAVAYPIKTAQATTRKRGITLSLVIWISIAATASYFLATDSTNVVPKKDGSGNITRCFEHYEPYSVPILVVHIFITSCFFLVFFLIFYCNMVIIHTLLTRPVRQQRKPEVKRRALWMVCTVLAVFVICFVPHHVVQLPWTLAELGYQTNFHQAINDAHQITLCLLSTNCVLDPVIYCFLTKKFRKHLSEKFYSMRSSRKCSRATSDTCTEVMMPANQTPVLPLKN
Sequence of Platelet-activating factor receptor (Mus musculus) (Q62035 whole entry): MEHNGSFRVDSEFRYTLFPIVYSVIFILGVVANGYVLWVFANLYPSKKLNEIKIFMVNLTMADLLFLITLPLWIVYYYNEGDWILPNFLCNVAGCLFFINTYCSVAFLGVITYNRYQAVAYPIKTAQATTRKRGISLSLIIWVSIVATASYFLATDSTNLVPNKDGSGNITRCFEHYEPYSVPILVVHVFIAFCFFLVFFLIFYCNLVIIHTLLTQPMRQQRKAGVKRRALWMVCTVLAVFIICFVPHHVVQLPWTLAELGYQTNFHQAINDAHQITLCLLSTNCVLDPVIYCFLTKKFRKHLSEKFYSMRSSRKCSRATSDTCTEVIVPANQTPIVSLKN

As for `Cc1ncccc1C(C#N)N1CCN(C(=O)CC(c2ccccc2)N2C(=O)CCC2=O)CC1` (stereo not drawn), the values for the ID50 in experiment [1] and in experiment [2] were 0.042 mg/kg and 0.71 mg/kg, respectively. Also, half-maximal inhibition in the experiment listed under Oryctolagus cuniculus (IC50) was put at 69 nM.
